Measurements reported in ChEMBL document CHEMBL3352487, “Synthesis, antibacterial activity, and biological evaluation of formyl hydroxyamino derivatives as novel potent peptide deformylase inhibitors against drug-resistant bacteria” (Eur J Med Chem, 2014).
Values after ≈ are worked out from the molar mass of the structure shown.

Legend:
[1] = Fraction unbound in CD1 mouse plasma at 2 uM by equilibrium dialysis; type: ADME, cell-free
In short: (§1)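 Pooled CD-1 mouse plasma spiked to 2 µM final, equilibrium dialysis in triplicate against 100 mM PBS pH 7.4, 4 h at 37 °C with rotation; matrix-matched samples acetonitrile-precipitated, LC-MS/MS with internal standards. Unbound = free/total ×100; recovery = (free+total)/pre-dialysis ×100.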

[2] = Protein binding in CD1 mouse plasma at 2 uM by equilibrium dialysis; type: ADME, cell-free; details: read-out: PPB (converted)
[3] = Drug recovery in CD1 mouse plasma at 2 uM by equilibrium dialysis; type: ADME, cell-free; details: read-out: Drug recovery; in short: as §1
Haemophilus influenzae [4] = test: Antimicrobial activity against Haemophilus influenzae Q1 after 24 hrs by broth microdilution method; type: functional; details: Q1, 24 h
In short: (§2)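 Broth microdilution following NCCLS M7-A4; ATCC strains and clinical isolates from a provincial hospital.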

Staphylococcus aureus [5] = test: Antimicrobial activity against Staphylococcus aureus isolate OGA833 after 24 hrs by broth microdilution method; type: functional; details: isolate OGA833, 24 h; in short: as §2
Staphylococcus aureus [6] = test: Antimicrobial activity against Staphylococcus aureus isolate F89 after 24 hrs by broth microdilution method; type: functional; details: isolate F89, 24 h; in short: as §2
Streptococcus pneumoniae [7] = test: Antimicrobial activity against Streptococcus pneumoniae 1629 after 24 hrs by broth microdilution method; type: functional; details: Streptococcus pneumoniae, 1629, 24 h; in short: as §2
Staphylococcus aureus [8] = test: Antimicrobial activity against Staphylococcus aureus isolate Smith ATCC 13709 after 24 hrs by broth microdilution method; type: functional; details: isolate Smith ATCC 13709, 24 h
In short: (§3)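 Broth microdilution following NCCLS M7-A4, using ATCC strains and clinical isolates from a provincial hospital.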

Staphylococcus aureus [9] = test: Antimicrobial activity against Staphylococcus aureus isolate NEQAS 4026 after 24 hrs by broth microdilution method; type: functional; details: isolate NEQAS 4026, 24 h; in short: as §2
Staphylococcus aureus [10] = test: Antimicrobial activity against Staphylococcus aureus isolate 68/8684 after 24 hrs by broth microdilution method; type: functional; details: isolate 68/8684, 24 h; in short: as §2
Staphylococcus aureus [11] = test: Antimicrobial activity against Staphylococcus aureus isolate SWEETING after 24 hrs by broth microdilution method; type: functional; in short: as §3
Haemophilus influenzae [12] = test: Antimicrobial activity against AcrA-deficient Haemophilus influenzae H128 after 24 hrs by broth microdilution method; type: functional; details: H128, 24 h; in short: as §2
Staphylococcus aureus [13] = test: Antimicrobial activity against Staphylococcus aureus isolate 929003 after 24 hrs by broth microdilution method; type: functional; details: isolate 929003, 24 h; in short: as §2
Staphylococcus aureus [14] = test: Antimicrobial activity against Staphylococcus aureus isolate RN1024 after 24 hrs by broth microdilution method; type: functional; details: isolate RN1024, 24 h; in short: as §3
Staphylococcus aureus [15] = test: Antimicrobial activity against Staphylococcus aureus isolate NEQAS 4158 after 24 hrs by broth microdilution method; type: functional; details: isolate NEQAS 4158, 24 h; in short: as §2
Staphylococcus aureus [16] = test: Antimicrobial activity against Staphylococcus aureus isolate RN4220 pmz1 after 24 hrs by broth microdilution method; type: functional; details: isolate RN4220 pmz1, 24 h; in short: as §3
Enterococcus faecalis = test: Antimicrobial activity against Enterococcus faecalis Isolate 1 after 24 hrs by broth microdilution method; type: functional; details: Isolate 1, 24 h; in short: as §2
Streptococcus pyogenes [17] = test: Antimicrobial activity against Streptococcus pyogenes 1308007P after 24 hrs by broth microdilution method; type: functional; in short: as §2
Staphylococcus aureus [18] = test: Antimicrobial activity against Staphylococcus aureus ATCC 29213 after 24 hrs by broth microdilution method; type: functional; details: ATCC 29213, 24 h; in short: as §2
Staphylococcus aureus [19] = test: Antimicrobial activity against Staphylococcus aureus isolate 934387 after 24 hrs by broth microdilution method; type: functional; details: isolate 934387, 24 h; in short: as §3
Staphylococcus aureus [20] = test: Antimicrobial activity against Staphylococcus aureus isolate 934324 after 24 hrs by broth microdilution method; type: functional; details: isolate 934324, 24 h; in short: as §2
Staphylococcus aureus [21] = test: Antimicrobial activity against Staphylococcus aureus isolate RUSSELL after 24 hrs by broth microdilution method; type: functional; in short: as §3
Staphylococcus aureus [22] = test: Antimicrobial activity against Staphylococcus aureus WCUH29 after 24 hrs by broth microdilution method; type: functional; details: WCUH29, 24 h; in short: as §2
Streptococcus pneumoniae [23] = test: Antimicrobial activity against Streptococcus pneumoniae ERY2 after 24 hrs by broth microdilution method; type: functional; details: ERY2, 24 h; in short: as §2
Staphylococcus aureus [24] = test: Antimicrobial activity against Staphylococcus aureus isolate CL 939 after 24 hrs by broth microdilution method; type: functional; details: isolate CL 939, 24 h; in short: as §3
Staphylococcus aureus [25] = test: Antimicrobial activity against Staphylococcus aureus OXFORD after 24 hrs by broth microdilution method; type: functional; in short: as §3
Enterococcus faecium = test: Antimicrobial activity against Enterococcus faecium X7501 after 24 hrs by broth microdilution method; type: functional; details: X7501, 24 h; in short: as §2
Staphylococcus aureus [26] = test: Antimicrobial activity against Staphylococcus aureus isolate 306 after 24 hrs by broth microdilution method; type: functional; details: isolate 306, 24 h; in short: as §2
Escherichia coli = test: Antimicrobial activity against Escherichia coli isolate 3 after 24 hrs by broth microdilution method; type: functional; details: isolate 3, 24 h; in short: as §2
Streptococcus pneumoniae [27] = test: Antimicrobial activity against Streptococcus pneumoniae N1387 after 24 hrs by broth microdilution method; type: functional; details: N1387, 24 h; in short: as §2
Staphylococcus aureus [28] = test: Antimicrobial activity against Staphylococcus aureus isolate A53 after 24 hrs by broth microdilution method; type: functional; details: isolate A53, 24 h; in short: as §3
Staphylococcus aureus [29] = test: Antimicrobial activity against Staphylococcus aureus isolate MN 1255 after 24 hrs by broth microdilution method; type: functional; details: isolate MN 1255, 24 h; in short: as §2
Staphylococcus aureus [30] = test: Antimicrobial activity against Staphylococcus aureus isolate 934334 after 24 hrs by broth microdilution method; type: functional; details: isolate 934334, 24 h; in short: as §2
Staphylococcus aureus [31] = test: Antimicrobial activity against Staphylococcus aureus isolate RN1030 after 24 hrs by broth microdilution method; type: functional; details: isolate RN1030, 24 h; in short: as §3
Staphylococcus aureus [32] = test: Antimicrobial activity against Staphylococcus aureus isolate 934335 after 24 hrs by broth microdilution method; type: functional; details: isolate 934335, 24 h; in short: as §2
Staphylococcus aureus [33] = test: Antimicrobial activity against Staphylococcus aureus isolate CL 1033 after 24 hrs by broth microdilution method; type: functional; details: isolate CL 1033, 24 h; in short: as §2
Staphylococcus aureus [34] = test: Antimicrobial activity against Staphylococcus aureus isolate 929035 after 24 hrs by broth microdilution method; type: functional; details: isolate 929035, 24 h; in short: as §2
Moraxella catarrhalis = test: Antimicrobial activity against Moraxella catarrhalis 1502 after 24 hrs by broth microdilution method; type: functional; details: Moraxella catarrhalis, 1502, 24 h; in short: as §2
Staphylococcus aureus [35] = test: Antimicrobial activity against Staphylococcus aureus isolate Ealing 32 after 24 hrs by broth microdilution method; type: functional; details: isolate Ealing 32, 24 h; in short: as §2
Staphylococcus aureus [36] = test: Antimicrobial activity against Staphylococcus aureus isolate PAV 5 after 24 hrs by broth microdilution method; type: functional; details: isolate PAV 5, 24 h; in short: as §2
Staphylococcus aureus [37] = test: Antimicrobial activity against Staphylococcus aureus isolate CARTER 37 after 24 hrs by broth microdilution method; type: functional; details: isolate CARTER 37, 24 h; in short: as §3
Staphylococcus aureus [38] = test: Antimicrobial activity against Staphylococcus aureus isolate MILES HALL after 24 hrs by broth microdilution method; type: functional; in short: as §3
Staphylococcus aureus [39] = test: Antimicrobial activity against Staphylococcus aureus isolate CL 938 after 24 hrs by broth microdilution method; type: functional; details: isolate CL 938, 24 h; in short: as §2
Staphylococcus aureus [40] = test: Antimicrobial activity against Staphylococcus aureus isolate Ealing 23 after 24 hrs by broth microdilution method; type: functional; details: isolate Ealing 23, 24 h; in short: as §3
Streptococcus pyogenes [41] = test: Antimicrobial activity against Streptococcus pyogenes 1307006P after 24 hrs by broth microdilution method; type: functional; in short: as §2
Haemophilus influenzae [42] = test: Antimicrobial activity against Haemophilus influenzae H128 after 24 hrs by broth microdilution method; type: functional; details: H128, 24 h; in short: as §2

## CC(=O)CC(c1ccccc1)c1c(O)c2ccccc2oc1=O (stereo unspecified) [WARFARIN]
[1]
  fraction unbound at 2 µM: 0.059
[2]
  fraction unbound at 2 µM: 0.059
[3]
  recovery at 2 µM: 104%

## CC1(C)S[C@@H]2[C@H](NC(=O)[C@H](N)c3ccc(O)cc3)C(=O)N2[C@H]1C(=O)O [AMOXICILLIN]
Haemophilus influenzae [4]
  MIC: 0.25 µg/mL (≈ 0.684 µM)
Staphylococcus aureus [5]
  MIC: > 16 µg/mL
Staphylococcus aureus [6]
  MIC: 2 µg/mL (≈ 5.47 µM)
Streptococcus pneumoniae [7]
  MIC: ≤ 0.06 µg/mL
Staphylococcus aureus [8]
  MIC: 0.125 µg/mL (≈ 0.342 µM)
Staphylococcus aureus [9]
  MIC: > 16 µg/mL
Staphylococcus aureus [10]
  MIC: > 16 µg/mL
Staphylococcus aureus [11]
  MIC: 0.125 µg/mL (≈ 0.342 µM)
Haemophilus influenzae [12]
  MIC: 64 µg/mL (≈ 175 µM)
Staphylococcus aureus [13]
  MIC: > 16 µg/mL
Staphylococcus aureus [14]
  MIC: > 16 µg/mL
Staphylococcus aureus [15]
  MIC: > 16 µg/mL
Staphylococcus aureus [16]
  MIC: 0.125 µg/mL (≈ 0.342 µM)
Enterococcus faecalis
  MIC: 0.5 µg/mL (≈ 1.37 µM)
Streptococcus pyogenes [17]
  MIC: ≤ 0.06 µg/mL
Staphylococcus aureus [18]
  MIC: 1 µg/mL (≈ 2.74 µM)
Staphylococcus aureus [19]
  MIC: > 16 µg/mL
Staphylococcus aureus [20]
  MIC: > 16 µg/mL
Staphylococcus aureus [21]
  MIC: > 16 µg/mL
Staphylococcus aureus [22]
  MIC: 64 µg/mL (≈ 175 µM)
Streptococcus pneumoniae [23]
  MIC: ≤ 0.06 µg/mL
Staphylococcus aureus [24]
  MIC: 2 µg/mL (≈ 5.47 µM)
Staphylococcus aureus [25]
  MIC: 0.125 µg/mL (≈ 0.342 µM)
Enterococcus faecium
  MIC: 16 µg/mL (≈ 43.8 µM)
Staphylococcus aureus [26]
  MIC: > 16 µg/mL
Escherichia coli
  MIC: 1 µg/mL (≈ 2.74 µM)
Streptococcus pneumoniae [27]
  MIC: 2 µg/mL (≈ 5.47 µM)
Staphylococcus aureus [28]
  MIC: 0.125 µg/mL (≈ 0.342 µM)
Staphylococcus aureus [29]
  MIC: > 16 µg/mL
Staphylococcus aureus [30]
  MIC: > 16 µg/mL
Staphylococcus aureus [31]
  MIC: > 16 µg/mL
Staphylococcus aureus [32]
  MIC: > 16 µg/mL
Staphylococcus aureus [33]
  MIC: > 16 µg/mL
Staphylococcus aureus [34]
  MIC: > 16 µg/mL
Moraxella catarrhalis
  MIC: ≤ 0.06 µg/mL
Staphylococcus aureus [35]
  MIC: 1 µg/mL (≈ 2.74 µM)
Staphylococcus aureus [36]
  MIC: > 16 µg/mL
Staphylococcus aureus [37]
  MIC: 0.25 µg/mL (≈ 0.684 µM)
Staphylococcus aureus [38]
  MIC: 0.25 µg/mL (≈ 0.684 µM)
Staphylococcus aureus [39]
  MIC: > 16 µg/mL
Staphylococcus aureus [40]
  MIC: 0.5 µg/mL (≈ 1.37 µM)
Streptococcus pyogenes [41]
  MIC: ≤ 0.06 µg/mL
Haemophilus influenzae [42]
  MIC: 32 µg/mL (≈ 87.6 µM)
